In ChEMBL document CHEMBL1146073, “A pyridazine series of alpha2/alpha3 subtype selective GABA A agonists for the treatment of anxiety” (J Med Chem, 2006):

Assays:
[1] = Oral bioavailability in rat; type: ADME, organism-based; conditions: in vivo
Method in brief: (§1)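 Pharmacokinetics from six animals per species: three dosed iv and three dosed po.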

[2] = Stability in dog assessed as liver microsomal turnover; type: ADME, Canis lupus familiaris; conditions: liver microsomes, read-out: Stability
Method in brief: (§2)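 Test compound at 1 µM, with diazepam as control, incubated 0.25 h with pooled liver microsomes at 0.5 mg/mL protein. Compound remaining quantified by LC/MS/MS. Turnover is the mean of three determinations.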

[3] = Half life in rat; type: ADME, organism-based; conditions: in vivo; method in brief: as §1
[4] = molecular target: GABA-A receptor; alpha-5/beta-3/gamma-2 (Homo sapiens) (UniProt P18507+P28472+P31644); assay: Efficacy against recombinant human GABA-Aalpha5 plus beta-3-gamma-2 expressed in L(tk-) cells by whole cell patch clamp method relative to chlordiazepoxide; type: functional, cell-based
Method in brief: (§3)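 Whole-cell patch clamp on αxβ3γ2 receptors stably expressed in L(tk-) cells, measuring the effect on current evoked by an EC20-equivalent of GABA. Reported relative to full agonist chlordiazepoxide (=1.0), or as direct percent modulation of the EC20 control, with inverse agonism given as percent. Mean of at least four independent experiments.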

[5] = Plasma clearance in rat; type: ADME, organism-based; method in brief: as §1
[6] = molecular target: GABA-A receptor; alpha-1/beta-3/gamma-2 (Homo sapiens) (UniProt P14867+P18507+P28472); assay: Efficacy against recombinant human GABA-Aalpha1 plus beta-3-gamma-2 expressed in L(tk-) cells by whole cell patch clamp method; type: functional, cell-based; method in brief: as §3
[7] = molecular target: GABA-A receptor; anion channel (Rattus norvegicus) (UniProt O09028+P15431+P18506+P18508+P19969+P20236+P23574+P23576+P28471+P28473+P30191+P62813+P63079+P63138+Q91ZM7+Q9ES14); assay: Receptor occupancy in vivo by displacement of [3H]Ro 15-1788 binding from GABA-A receptor in rat, po; type: functional, organism-based
Method in brief: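 Rat in vivo occupancy measured by [3H]Ro 15-1788 binding after oral dosing. Rats taken as a subgroup after the plus-maze trial, i.e. 30 min post-dose or later. ED50 derived from dose-dependent occupancy. Mean ± SEM, n = 5-10/group.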

[8] = molecular target: T1, GABA-A receptor; alpha-5/beta-3/gamma-2 (Homo sapiens, UniProt P18507+P28472+P31644); assay: Displacement of [3H]Ro-151788 from recombinant human GABA-Aalpha5 receptor plus beta3gamma2; type: protein-complex assay
T1 sequence (P18507 whole entry): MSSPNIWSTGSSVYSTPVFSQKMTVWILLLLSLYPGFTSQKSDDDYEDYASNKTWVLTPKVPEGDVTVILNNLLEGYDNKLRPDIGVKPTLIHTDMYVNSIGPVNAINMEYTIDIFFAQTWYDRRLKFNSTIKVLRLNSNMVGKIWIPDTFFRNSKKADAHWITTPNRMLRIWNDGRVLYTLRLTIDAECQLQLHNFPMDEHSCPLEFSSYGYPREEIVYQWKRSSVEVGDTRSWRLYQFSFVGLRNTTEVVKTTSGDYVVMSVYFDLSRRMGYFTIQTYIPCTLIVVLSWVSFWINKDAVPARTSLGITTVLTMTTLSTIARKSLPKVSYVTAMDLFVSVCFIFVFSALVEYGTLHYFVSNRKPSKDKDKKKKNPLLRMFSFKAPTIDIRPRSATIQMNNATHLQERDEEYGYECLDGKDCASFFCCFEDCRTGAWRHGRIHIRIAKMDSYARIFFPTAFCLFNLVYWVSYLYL
T1 sequence (P28472 whole entry): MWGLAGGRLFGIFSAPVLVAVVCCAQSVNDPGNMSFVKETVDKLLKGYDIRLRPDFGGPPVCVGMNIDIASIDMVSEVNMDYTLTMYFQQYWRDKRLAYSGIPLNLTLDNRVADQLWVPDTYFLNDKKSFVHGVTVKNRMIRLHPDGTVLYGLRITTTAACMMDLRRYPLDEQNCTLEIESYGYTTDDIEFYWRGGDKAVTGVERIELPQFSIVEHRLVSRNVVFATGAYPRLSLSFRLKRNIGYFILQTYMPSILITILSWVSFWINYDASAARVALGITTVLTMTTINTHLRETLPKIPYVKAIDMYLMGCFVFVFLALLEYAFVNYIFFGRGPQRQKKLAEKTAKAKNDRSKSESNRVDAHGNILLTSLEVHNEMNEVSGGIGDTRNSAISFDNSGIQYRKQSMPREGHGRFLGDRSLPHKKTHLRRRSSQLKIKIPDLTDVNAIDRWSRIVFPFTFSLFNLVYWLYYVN
T1 sequence (P31644 whole entry): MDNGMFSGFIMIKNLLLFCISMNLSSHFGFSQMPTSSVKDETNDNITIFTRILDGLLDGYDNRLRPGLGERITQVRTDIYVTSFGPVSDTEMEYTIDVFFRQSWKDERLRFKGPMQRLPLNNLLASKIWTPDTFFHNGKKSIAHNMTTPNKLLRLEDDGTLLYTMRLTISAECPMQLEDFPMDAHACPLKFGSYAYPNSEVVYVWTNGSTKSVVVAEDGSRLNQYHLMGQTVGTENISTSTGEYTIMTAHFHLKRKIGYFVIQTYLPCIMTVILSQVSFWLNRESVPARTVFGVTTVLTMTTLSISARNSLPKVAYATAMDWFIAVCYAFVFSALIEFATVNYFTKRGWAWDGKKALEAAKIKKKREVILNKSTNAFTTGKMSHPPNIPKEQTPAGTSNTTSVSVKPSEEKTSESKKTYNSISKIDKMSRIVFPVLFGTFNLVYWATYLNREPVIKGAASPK
Method in brief: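 Benzodiazepine-site binding on stably transfected αxβ3γ2 receptors (x = 1, 2, 3 or 5). Inhibition curves run with [3H]Ro15-1788 at roughly twice its Kd. Ki derived by Cheng-Prusoff equation. Mean of three to six determinations.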

[9] = molecular target: GABA-A receptor; alpha-2/beta-3/gamma-2 (Homo sapiens) (UniProt P18507+P28472+P47869); assay: Efficacy against recombinant human GABA-Aalpha2 plus beta-3-gamma-2 expressed in L(tk-) cells by whole cell patch clamp method relative to chlordiazepoxide; type: functional, cell-based; method in brief: as §3
[10] = Stability in human assessed as liver microsomal turnover; type: ADME, Microsome; conditions: liver microsomes, read-out: Stability; method in brief: as §2

SMILES	bioavailability [1]	metabolised [2]	half-life [3]	Efficacy [4]	clearance [5]	Efficacy [6]	Occ50 [7]	Ki [8]	Efficacy [9]	metabolised [10]	Activity [7]
Fc1cnc(-c2cc(-c3ccc(F)c(-c4ncc(F)cc4F)c3)cnn2)c(F)c1	88%	8%	53 h	0.01	0.078 L/h/kg	-7%	0.52 mg/kg	12.1 nM	0.12	3%	–
Fc1cnc(-c2cc(-c3cnnc(-c4c(F)cncc4F)c3)ccc2F)c(F)c1	50%	4%	1.6 h	–	3.54 L/h/kg	-3%	0.22 mg/kg	6 nM	0.28	3%	–
Fc1cnc(-c2cc(-c3cnnc(-c4c(F)cc(F)cc4F)c3)ccc2F)c(F)c1	–	0%	–	0.14	–	-9%	–	5.1 nM	0.36	7%	0.7 mg/kg
Fc1cnc(-c2cc(-c3ccc(F)c(-c4ncccc4F)c3)cnn2)c(F)c1	100%	–	10 h	0.4	0.18 L/h/kg	-0.8%	0.09 mg/kg	2.8 nM	0.43	6%	–
